Laboratory results published in ChEMBL document CHEMBL2086252, “Syntheses and evaluation of anticonvulsant activity of novel branched alkyl carbamates” (J Med Chem, 2012).
Activity calls are given as the source filed them.

Key:
Mus musculus [1] = assay: Anticonvulsant activity in albino CF1 mouse assessed as protection against subcutaneous metrazol-induced seizures at 30 mg/kg, ip after 4 hrs; assay type: functional, organism-based; set-up: dose 30 mg/kg
Summary of the method: (§1)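 Mice dosed ip at 30, 100 or 300 mg/kg, then tested 0.5 h and 4 h after administration in the MES or scMet test. Protection was recorded as animals protected over animals tested. Neurotoxicity was recorded as motor impairment or sedation, as animals affected over animals tested.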

Rattus norvegicus [2] = assay: Neurotoxicity in pilocarpine-induced status epilepticus Sprague-Dawley albino rat model assessed as minimal motor impairment at 200 mg/kg, ip after 0.5 hrs by rotarod test; assay type: toxicity, organism-based; set-up: dose 200 mg/kg, route intraperitoneal; conditions: in vivo
Summary of the method: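 Rat pilocarpine status epilepticus model: test carbamate given at 0 or 30 min after the first observed Racine stage 3 motor seizure, which marks SE onset. Neurotoxicity was scored within the same model.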

Mus musculus [3] = assay: Anticonvulsant activity in albino CF1 mouse assessed as protection against maximal electroshock-induced seizures at 10 mg/kg, ip after 0.5 hrs; assay type: functional, organism-based; set-up: dose 10 mg/kg
Mus musculus [4] = assay: Anticonvulsant activity in albino CF1 mouse assessed as protection against maximal electroshock-induced seizures at 30 mg/kg, ip after 4 hrs; assay type: functional, organism-based; set-up: dose 30 mg/kg; summary of the method: as §1
Rattus norvegicus [5] = assay: Anticonvulsant activity in ip dosed Sprague-Dawley albino rat assessed as protection against pilocarpine-induced status epilepticus after 0.5 hrs; assay type: functional
Summary of the method: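 Pilocarpine status epilepticus model in rats. Number and severity of convulsive seizures were observed behaviourally.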

Mus musculus [6] = assay: Neurotoxicity in albino CF1 mouse assessed as minimal motor impairment at 300 mg/kg, ip after 0.5 hrs by rotarod test; assay type: toxicity, organism-based; set-up: dose 300 mg/kg, route intraperitoneal; conditions: in vivo; summary of the method: as §1
Mus musculus [7] = assay: Neurotoxicity in albino CF1 mouse assessed as minimal motor impairment at 10 mg/kg, ip after 0.5 hrs by rotarod test; assay type: toxicity, organism-based; set-up: dose 10 mg/kg, route intraperitoneal; conditions: in vivo
Mus musculus [8] = assay: Neurotoxicity in albino CF1 mouse assessed as minimal motor impairment at 3 mg/kg, ip after 0.5 hrs by rotarod test; assay type: toxicity, organism-based; set-up: dose 3 mg/kg, route intraperitoneal; conditions: in vivo
Mus musculus [9] = assay: Neurotoxicity in albino CF1 mouse assessed as minimal motor impairment at 100 mg/kg, ip after 4 hrs by rotarod test; assay type: toxicity, organism-based; set-up: dose 100 mg/kg, route intraperitoneal; conditions: in vivo; summary of the method: as §1
Mus musculus [10] = assay: Anticonvulsant activity in albino CF1 mouse assessed as protection against maximal electroshock-induced seizures at 3 mg/kg, ip after 0.5 hrs; assay type: functional, organism-based; set-up: dose 3 mg/kg
Mus musculus [11] = assay: Anticonvulsant activity in albino CF1 mouse assessed as protection against subcutaneous metrazol-induced seizures at 30 mg/kg, ip after 0.5 hrs; assay type: functional, organism-based; set-up: dose 30 mg/kg; summary of the method: as §1
Rattus norvegicus [12] = assay: Protective index, ratio of TD50 for po dosed Sprague-Dawley albino rat by rotarod test to ED50 for po dosed Sprague-Dawley albino rat by maximal electroshock seizures test; assay type: functional
Summary of the method: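 Protective index calculated as TD50/ED50, with TD50 and ED50 taken from the same species and dosing route.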

[13] = Neurotoxicity in po dosed Sprague-Dawley albino rat assessed as minimal motor impairment by rotarod test; assay type: toxicity, organism-based; conditions: in vivo
Summary of the method: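 Rats dosed orally; 4 rats per time point after dosing. Neurotoxicity was scored as motor impairment or sedation and reported as number of animals affected over number tested.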

Mus musculus [14] = assay: Anticonvulsant activity in albino CF1 mouse assessed as protection against maximal electroshock-induced seizures at 100 mg/kg, ip after 0.5 hrs; assay type: functional, organism-based; set-up: dose 100 mg/kg; summary of the method: as §1
Mus musculus [15] = assay: Anticonvulsant activity in albino CF1 mouse assessed as protection against subcutaneous metrazol-induced seizures at 300 mg/kg, ip after 4 hrs; assay type: functional, organism-based; set-up: dose 300 mg/kg; summary of the method: as §1
Mus musculus [16] = assay: Anticonvulsant activity in albino CF1 mouse assessed as protection against maximal electroshock-induced seizures at 300 mg/kg, ip after 4 hrs; assay type: functional, organism-based; set-up: dose 300 mg/kg; summary of the method: as §1
Rattus norvegicus [17] = assay: Neurotoxicity in Sprague-Dawley albino rat assessed as minimal motor impairment at 30 mg/kg, po by rotarod test; assay type: toxicity, organism-based; set-up: dose 30 mg/kg, route oral; conditions: in vivo
Summary of the method: (§2)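 Rats dosed orally. Anti-MES protection was scored as animals protected over animals tested at each time after dosing. Neurotoxicity was scored as motor impairment or sedation, as animals affected over animals tested.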

Rattus norvegicus [18] = assay: Anticonvulsant activity in Sprague-Dawley albino rat assessed as protection against maximal electroshock-induced seizures at 30 mg/kg, po after 1 hr; assay type: functional, organism-based; set-up: dose 30 mg/kg; summary of the method: as §2
Mus musculus [19] = assay: Anticonvulsant activity in albino CF1 mouse assessed as protection against maximal electroshock-induced seizures at 300 mg/kg, ip after 0.5 hrs; assay type: functional, organism-based; set-up: dose 300 mg/kg; summary of the method: as §1
Mus musculus [20] = assay: Neurotoxicity in albino CF1 mouse assessed as minimal motor impairment at 300 mg/kg, ip after 4 hrs by rotarod test; assay type: toxicity, organism-based; set-up: dose 300 mg/kg, route intraperitoneal; conditions: in vivo; summary of the method: as §1
Rattus norvegicus [21] = assay: Anticonvulsant activity in po dosed Sprague-Dawley albino rat assessed as protection against maximal electroshock-induced seizures; assay type: functional
Summary of the method: (§3)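 Quantitative testing: rats dosed orally or ip in MES and scMet tests, and mice dosed ip, including the 6 Hz (32 mA) psychomotor seizure test. ED50 and TD50 were reported in mg/kg with ranges in parentheses. Protective index was calculated as TD50/ED50.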

Mus musculus [22] = assay: Anticonvulsant activity in albino CF1 mouse assessed as protection against subcutaneous metrazol-induced seizures at 100 mg/kg, ip after 4 hrs; assay type: functional, organism-based; set-up: dose 100 mg/kg; summary of the method: as §1
Rattus norvegicus [23] = assay: Anticonvulsant activity in Sprague-Dawley albino rat assessed as protection against maximal electroshock-induced seizures at 30 mg/kg, po after 30 mins; assay type: functional, organism-based; set-up: dose 30 mg/kg; summary of the method: as §2
Mus musculus [24] = assay: Anticonvulsant activity in ip dosed albino CF1 mouse assessed as protection against maximal electroshock-induced seizures; assay type: functional; summary of the method: as §3
Mus musculus [25] = assay: Neurotoxicity in albino CF1 mouse assessed as minimal motor impairment at 30 mg/kg, ip after 0.5 hrs by rotarod test; assay type: toxicity, organism-based; set-up: dose 30 mg/kg, route intraperitoneal; conditions: in vivo; summary of the method: as §1
Mus musculus [26] = assay: Anticonvulsant activity in albino CF1 mouse assessed as protection against maximal electroshock-induced seizures at 30 mg/kg, ip after 0.5 hrs; assay type: functional, organism-based; set-up: dose 30 mg/kg; summary of the method: as §1
Rattus norvegicus [27] = assay: Anticonvulsant activity in Sprague-Dawley albino rat assessed as protection against maximal electroshock-induced seizures at 30 mg/kg, po after 4 hrs; assay type: functional, organism-based; set-up: dose 30 mg/kg; summary of the method: as §2
[28] = Neurotoxicity in ip dosed albino CF1 mouse assessed as minimal motor impairment by rotarod test; assay type: toxicity, organism-based; conditions: in vivo; summary of the method: as §3
Mus musculus [29] = assay: Anticonvulsant activity in albino CF1 mouse assessed as protection against subcutaneous metrazol-induced seizures at 300 mg/kg, ip after 0.5 hrs; assay type: functional, organism-based; set-up: dose 300 mg/kg; summary of the method: as §1
Rattus norvegicus [30] = assay: Anticonvulsant activity in Sprague-Dawley albino rat assessed as protection against maximal electroshock-induced seizures at 30 mg/kg, po after 15 mins; assay type: functional, organism-based; set-up: dose 30 mg/kg; summary of the method: as §2
Mus musculus [31] = assay: Neurotoxicity in albino CF1 mouse assessed as minimal motor impairment at 30 mg/kg, ip after 4 hrs by rotarod test; assay type: toxicity, organism-based; set-up: dose 30 mg/kg, route intraperitoneal; conditions: in vivo; summary of the method: as §1
Mus musculus [32] = assay: Anticonvulsant activity in albino CF1 mouse assessed as protection against maximal electroshock-induced seizures at 100 mg/kg, ip after 4 hrs; assay type: functional, organism-based; set-up: dose 100 mg/kg; summary of the method: as §1

NC(=O)OCCc1ccccc1 [PHENYLETHYL CARBAMATE]
105 mg/kg: ED50 (Rattus norvegicus [5])
< 400 mg/kg: TD50 [13]
18 mg/kg: ED50 (Mus musculus [24])
221 mg/kg: ED97 (Rattus norvegicus [5])
Toxic: Activity (Rattus norvegicus [2]) | Activity (Mus musculus [6])
active: Activity (Mus musculus [14]) | Activity (Mus musculus [16]) | Activity (Rattus norvegicus [18]) | Activity (Mus musculus [19]) | Activity (Rattus norvegicus [23]) | Activity (Mus musculus [26]) | Activity (Mus musculus [29]) | Activity (Rattus norvegicus [30])
inactive: Activity (Mus musculus [1]) | Activity (Mus musculus [3]) | Activity (Mus musculus [4]) | Activity (Mus musculus [10]) | Activity (Mus musculus [11]) | Activity (Mus musculus [15]) | Activity (Mus musculus [22]) | Activity (Rattus norvegicus [27]) | Activity (Mus musculus [32])
16 mg/kg: ED50 (Rattus norvegicus [21])
<25: Ratio TD50/ED50 (Rattus norvegicus [12])
114 mg/kg: TD50 [28]
Non-toxic: Activity (Mus musculus [7]) | Activity (Mus musculus [8]) | Activity (Mus musculus [9]) | Activity (Rattus norvegicus [17]) | Activity (Mus musculus [20]) | Activity (Mus musculus [25]) | Activity (Mus musculus [31])
